Assay results reported in ChEMBL document CHEMBL1151238, “New stilbene derivatives from Calligonum leucocladum” (2004).
Values after ≈ are worked out from the molar mass of the structure shown.

Experiments:
Format in all cases: functional
[1] = tested on: Staphylococcus aureus; test: Antimicrobial activity against methicillin-resistant Staphylococcus aureus 5 after 24 hrs
Procedure, shortened: (§1)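 Overnight 37 °C Mueller-Hinton broth cultures of clinical isolates or strain COL were diluted in 0.85% NaCl and spotted by inoculator at about 10⁶ cfu/mL. Plates were held 37 °C for 24 h. MIC was taken as the lowest concentration giving complete growth inhibition.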

[2] = tested on: Staphylococcus aureus; test: Antimicrobial activity against methicillin-resistant Staphylococcus aureus 2 after 24 hrs; procedure, shortened: as §1
[3] = tested on: Staphylococcus aureus; test: Antimicrobial activity against methicillin-resistant Staphylococcus aureus 12 after 24 hrs; procedure, shortened: as §1
[4] = tested on: Staphylococcus aureus; test: Antimicrobial activity against methicillin-resistant Staphylococcus aureus 4 after 24 hrs; procedure, shortened: as §1
[5] = tested on: Staphylococcus aureus; test: Antimicrobial activity against methicillin-resistant Staphylococcus aureus 1 after 24 hrs; procedure, shortened: as §1
[6] = tested on: Staphylococcus aureus; test: Antimicrobial activity against methicillin-resistant Staphylococcus aureus 8 after 24 hrs; procedure, shortened: as §1
[7] = tested on: Staphylococcus aureus; test: Antimicrobial activity against methicillin-resistant Staphylococcus aureus COL after 24 hrs; procedure, shortened: as §1
[8] = DPPH radical scavenging activity assessed as ratio of absorbance at 20 uM relative to L-cysteine
Procedure, shortened: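 Test compound at 20 μM in ethanolic solution, mixed with ethanol, 50 mM MES buffer (pH 5.5) and 0.5 mM DPPH in ethanol. Decrease in absorbance at 517 nm read after 30 min. L-Cysteine served as reference. Value given as the ratio of absorbance between L-cysteine and test compound.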

O=C(OC[C@H]1O[C@@H](Oc2cc(O)cc(/C=C/c3ccc(O)cc3)c2)[C@H](O)[C@@H](O)[C@@H]1O)c1cc(O)c(O)c(O)c1
MIC [1]: > 250 µg/mL
MIC [2]: 125 µg/mL (≈ 230 µM)
MIC [3]: 250 µg/mL (≈ 461 µM)
MIC [4]: 125 µg/mL (≈ 230 µM)
MIC [5]: 125 µg/mL (≈ 230 µM)
MIC [6]: 125 µg/mL (≈ 230 µM)
MIC [7]: > 250 µg/mL
Ratio [8]: 1.3

CC(=O)O[C@@H]1CO[C@@H](Oc2cc(O)cc(/C=C/c3ccc(O)cc3)c2)[C@H](O)[C@H]1O
Ratio [8]: 0.2

OC[C@H]1O[C@@H](Oc2cc(O)cc(/C=C/c3ccc(O)cc3)c2)[C@H](O)[C@@H](O)[C@@H]1O
Ratio [8]: 0.54

OC[C@H]1O[C@@H](Oc2cc(O)cc(/C=C/c3ccccc3)c2)[C@H](O)[C@@H](O)[C@@H]1O
Ratio [8]: 0.14

Oc1ccc(/C=C/c2cc(O)cc(O[C@@H]3OC[C@@H](O)[C@H](O)[C@H]3O)c2)cc1
Ratio [8]: 0.42

Cc1onc(-c2ccccc2)c1C(=O)N[C@@H]1C(=O)N2[C@@H]1SC(C)(C)[C@@H]2C(=O)O [OXACILLIN]
MIC [1]: 256 µg/mL (≈ 638 µM)
MIC [2]: 256 µg/mL (≈ 638 µM)
MIC [3]: 512 µg/mL (≈ 1280 µM)
MIC [4]: 256 µg/mL (≈ 638 µM)
MIC [5]: 512 µg/mL (≈ 1280 µM)
MIC [6]: 256 µg/mL (≈ 638 µM)
MIC [7]: 512 µg/mL (≈ 1280 µM)

Oc1cc(O)cc(/C=C/c2ccccc2)c1 [PINOSYLVIN]
MIC [1]: 125 µg/mL (≈ 589 µM)
MIC [2]: > 250 µg/mL
MIC [3]: > 250 µg/mL
MIC [4]: > 250 µg/mL
MIC [5]: > 250 µg/mL
MIC [6]: > 250 µg/mL
MIC [7]: 125 µg/mL (≈ 589 µM)
Ratio [8]: 0.52

Oc1ccc(/C=C/c2cc(O)cc(O)c2)cc1 [RESVERATROL]
MIC [1]: > 250 µg/mL
MIC [2]: > 250 µg/mL
MIC [3]: > 250 µg/mL
MIC [4]: > 250 µg/mL
MIC [5]: > 250 µg/mL
MIC [6]: > 250 µg/mL
MIC [7]: > 250 µg/mL
Ratio [8]: 1.77
